Assay outcomes as filed in PubChem.
In the library only some 2.3% were active in any assay of this set; here they are far more common.
TAAR1 antagonist – human TAAR1 antagonism; Q96RJ0; CHO RD-HGA16 TAAR1, Fluo-8 calcium fluorescence, antagonist; inhibition, % at 3 µM; hit rate 1.5% among 360,000; AID 624466;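 active = inhibition above a per-plate cutoff, the mean inhibition of test compounds on that plate plus 3 SD, cut at about 49% in these data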;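 note: 0% = DMSO plus EC80 beta-PEA response and 100% = DMSO alone without agonist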
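Material: CHO RD-HGA16 cells bearing hTAAR1; compound dosing: one-point dosing, 3 µM nominal final; schedule: dye loading 75 min at 37 °C, then 30 min room temperature; measured by: calcium fluorescence with Fluo-8; control set: vehicle and agonist controls; replication: n of 1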
OXTR potentiator – potentiators of human oxytocin receptor; P30559; CHO-OTR cells, Fluo-8 calcium fluorescence, potentiator mode; 0% = oxytocin EC15, 100% = EC100; activation, % at 3 µM; hit rate 0.061% among 320,000; AID 2445;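 active = activation above that plate's cutoff, the mean activation of tested compounds plus 3 SD, cut at about 6.6% in these data, passing the limit was not always enough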;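 note: 100% uses oxytocin at 75 nM as the full agonist control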
Target sequence (P30559 whole entry, looked up): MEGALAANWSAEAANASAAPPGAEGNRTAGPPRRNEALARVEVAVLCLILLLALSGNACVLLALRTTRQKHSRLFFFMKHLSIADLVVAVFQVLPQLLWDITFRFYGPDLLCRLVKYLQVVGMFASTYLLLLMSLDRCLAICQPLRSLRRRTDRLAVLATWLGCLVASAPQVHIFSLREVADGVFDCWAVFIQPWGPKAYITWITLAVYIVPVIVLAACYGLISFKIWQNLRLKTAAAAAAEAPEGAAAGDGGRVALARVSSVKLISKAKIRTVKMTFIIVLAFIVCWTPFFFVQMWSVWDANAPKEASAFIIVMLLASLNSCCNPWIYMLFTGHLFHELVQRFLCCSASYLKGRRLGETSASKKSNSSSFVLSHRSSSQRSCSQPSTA
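assay system = CHO-OTR cells, human receptor | schedule = compound 6 min at room temperature before oxytocin, 100 s read | detection = Fluo-8 intracellular calcium fluorescence, ex 470-495, em 515-575 nm | evaluation = normalized max/min fluorescence ratio, % activation | control set = EC15 oxytocin alone as 0%, 75 nM oxytocin (EC100) as 100%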
TAAR1 agonist – agonists of human TAAR1; Q96RJ0; CHO RD-HGA16 TAAR1, Fluo-8 calcium fluorescence; vehicle wells 0%, saturating PEA agonist 100%; activation, % at 3 µM; hit rate 0.99% among 360,000; AID 624467;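 active = activation above the mean activation of all test compounds in the run plus 3 SD, cut at about 38% in these data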
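System: CHO-derived RD-HGA16 cells with stable Gα16 and human TAAR1. Times: 17-24 h plating, Fluo-8 75 min 37 °C, 30 min RT. Measured by: calcium-sensitive Fluo-8 signal, excitation 470-495, emission 515-575 nm. Read-out basis: % activation relative to PEA EC100 response. Control set: DMSO and PEA EC100. Repeats: no replicates (n 1).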
OXTR ag – activates the human oxytocin receptor; P30559; CHO-OTR cells, Fluo-8 calcium fluorescence; normalized: DMSO 0%, oxytocin 100%; activation, % at 3 µM; hit rate 0.32% among 320,000; AID 2435;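 active = activation above the mean of all tested compounds plus 3 SD, cutoff set per screening run, cut at about 20% in these data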;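 note: peak over basal fluorescence ratio from a 100 s FLIPR kinetic read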
V1aR counter – V1a receptor agonism, counter-screen for OXTR agonists | P37288 | CHO-V1R cells, Fluo-8 calcium fluorescence, agonist mode; 0% DMSO, 100% 3 nM vasopressin | activation, % at 3 µM | hit rate 0.25% among 320,000;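 active = activation above the mean activation of all tested compounds plus 3 SD, per screening run, cut at about 20% in these data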;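 note: signal is peak over basal fluorescence ratio across a 100 second FLIPR read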
* marks the source's active call; other numbers are inactive results; · = no result given.

SMILES	TAAR1 antagonist	OXTR potentiator	TAAR1 agonist	OXTR ag	V1aR counter
O=C(CC1CCCC1)N[C@H](C(=O)N1CCC[C@H]1C(=O)NCc1ccccc1)c1ccccc1	6	·	0	·	·
CCOP(=O)(OCC)/C(C#N)=C(\O)c1ccc(OC)cc1	-16	-2	0	1	1
O=C(N/N=C/c1cccc(OC(=O)c2cccc(Br)c2)c1)c1cccnc1	58*	·	18	·	·
O=C1[C@H]2[C@@H](c3ccccc3)N[C@]3(CCCN(Cc4ccc(C(F)(F)F)cc4)C3=O)[C@H]2C(=O)N1Cc1ccccc1	50*	·	12	·	·
CCCCNc1c(-c2ccc(OC)c(SC3CCCCC3)c2)nc2cnccn12	·	-4	·	-2	-1
CCN1CCN(C(=O)/C=C/c2ccc(C(C)C)cc2)CC1	-37	-10	1	0	-1
CC(C)(C)C(=O)NC(=S)NNC(=O)c1ccc(-c2ccccc2)cc1	·	-11	·	108*	117*
CC(=O)N1c2ccc(S(=O)(=O)NCCC(=O)Nc3ccc(C)c(F)c3)cc2CC1C (centres undefined)	-7	-9	0	1	2
COc1cc(CNCCc2ccccc2)ccc1OCC(=O)NC(C)(C)C	-1	2	67*	1	1
Cc1cc(=O)c2c(ccc3c(=O)cc(C)[nH]c32)[nH]1	-30	·	3	·	·
COc1ccc(N=C/C=C2/C=C(c3ccccc3)OC(C)(C)O2)cc1	-1	6	5	-2	-1
N#CC1(c2ccccc2)CCC(NCCc2ccccc2)CC1 (centres undefined)	9	-19	41*	2	5
CC(=O)c1cccc(NC(=O)c2ccc(-c3c(C)noc3C)c3ccoc23)c1	64*	·	11	·	·
COCCCN(Cc1ccco1)C(=O)CSc1nc2ncccc2[nH]1	-11	-5	1	1	1
Cc1[nH]c2ccccc2c1C(=O)CN1C(=O)NC2(CC(C)CC(C)(C)C2)C1=O (centres undefined)	53*	-11	17	8	8
CCN(CC)c1ccc(NC(=O)Nc2ccccc2)cc1	50*	-3	25	0	4
CCOc1ccccc1CN1CCNC(=O)C1CC(=O)N(C)CCc1cnn(C)c1 (centres undefined)	-9	-2	0	5	0
Nc1[nH]c2cc([N+](=O)[O-])ccc2c1-c1ccccn1	69*	-14	19	15	19
COc1ccc(NC(=O)COC(=O)CCCC2=NS(=O)(=O)c3ccccc3N2)cc1	-16	-3	39*	0	1
S=C(NCCc1ccccc1)N1CCN(C23CC4CC(CC(C4)C2)C3)CC1	15	-6	37*	11	8
COc1cc(C(=O)Nc2cccc(NC(=O)c3cccs3)c2)cc(OC)c1OC	51*	·	12	·	·
CCC(=O)Nc1nc(CC(=O)Nc2ccccc2OC)cs1	-12	-10	11	0	1
COC(=O)c1sc(-c2ccc(C(C)(C)C)cc2)cc1NC(=O)CCC(=O)O	51*	-21	11	16	20
COc1cc(/C=C2\SC(=S)N(NS(=O)(=O)c3ccccc3)C2=O)cc(OC)c1OC	-6	-4	-6	-1	0
COc1ccc(Cc2cc(NCc3ccccc3)c3ncn(C(C)C)c3c2)cc1	16	1	38*	0	1
Cn1c(=O)c2c(-c3ccccc3)n(-c3ccccc3Br)cc2n(C)c1=O	53*	·	7	·	·
O=C(COC(=O)Cc1cccc(F)c1)NCCc1ccccc1	27	5	37	-1	0
CC1Nc2ncnc(N3CCOCC3)c2N(Cc2ccccc2)C1=O (centres undefined)	17	0	8	1	2
